Legend:
[1] = Acute toxicity was determined 168 hr after a single ip injection to groups of four male ddY mice.; type: organism-based; conditions: mouse, in vivo
How it was run: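 LD50 calculated by the method of Weil.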

Mus musculus = assay: Analgesic activity against AcOH writhing after po administration.
Rattus norvegicus [2] = assay: Inhibitory activity on carrageenan-induced paw edema in rats 3h after po administration of 50 mg/kg; type: functional
How it was run: (§1)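 Oral dosing, screened first at 50 mg/kg and retested at 20 and 10 mg/kg if inhibition was 30% or more. Paw volume was remeasured at 3 h, and the increase was compared with controls to give percent inhibition.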

Rattus norvegicus [3] = assay: Inhibitory activity on carrageenan-induced paw edema in rats 3h after po administration of 20 mg/kg; type: functional; how it was run: as §1
Rattus norvegicus [4] = assay: Inhibitory activity on carrageenan-induced paw edema in rats 3h after administration of 20 mg/kg; type: functional; how it was run: as §1
Rattus norvegicus [5] = assay: Inhibitory activity on carrageenan-induced paw edema in rats 3h after po administration of 10 mg/kg; type: functional; how it was run: as §1
Rattus norvegicus [6] = assay: Inhibitory activity on carrageenan-induced paw edema in rats 3h after po administration of 0.5 mg/kg; type: functional; conditions: read-out: Inhibition
Rattus norvegicus [7] = assay: Inhibitory activity on carrageenan-induced paw edema in rats 3h after po administration of 2 mg/kg; type: functional; conditions: read-out: Inhibition
Rattus norvegicus [8] = assay: Inhibitory activity on carrageenan-induced paw edema in rats 3h after po administration of 5 mg/kg; type: functional; conditions: read-out: Inhibition

Compound	LD50 at 168 h [1] [mg/kg]	ED50 (Mus musculus) [mg/kg]	inhibition in vivo at 50 mg/kg (Rattus norvegicus [2]) [%]	inhibition in vivo at 20 mg/kg (Rattus norvegicus [3]) [%]	inhibition in vivo at 20 mg/kg (Rattus norvegicus [4]) [%]	inhibition in vivo at 10 mg/kg (Rattus norvegicus [5]) [%]	inhibition in vivo at 0.5 mg/kg (Rattus norvegicus [6]) [%]	inhibition in vivo at 2 mg/kg (Rattus norvegicus [7]) [%]	inhibition in vivo at 5 mg/kg (Rattus norvegicus [8]) [%]
COc1ccc(-c2cccc(CC(=O)O)c2)cc1	> 800	> 50	11	–	–	–	–	–	–
COc1ccc(-c2cc(CC(=O)O)cc(NC(C)=O)c2)cc1	> 800	> 50	15	–	–	–	–	–	–
O=C(O)Cc1cc(Cl)cc(-c2ccccc2)c1	283	> 50	32	25	–	–	–	–	–
CC(C(=O)O)c1cc(F)cc(-c2ccccc2)c1 (centres undefined)	566	> 50	31	–	–	–	–	–	–
COc1ccc(-c2cc(Cl)cc(CC(=O)O)c2)cc1	570	> 50	19	–	–	–	–	–	–
O=C(O)Cc1cccc(-c2ccccc2)c1	566	> 50	47	0	–	–	–	–	–
CC(C(=O)O)c1cc(F)cc(-c2ccc(Cl)cc2)c1 (centres undefined)	200	> 50	< 39	< 26	–	–	–	–	–
COc1ccc(-c2cc(N)cc(CC(=O)O)c2)cc1	800	> 50	0	–	–	–	–	–	–
Nc1cc(CC(=O)O)cc(-c2ccc(Cl)cc2)c1	400	> 50	16	–	–	–	–	–	–
COc1ccc(-c2cccc(C(C)C(=O)O)c2)cc1 (centres undefined)	566	> 50	0	–	–	–	–	–	–
CC(C(=O)O)c1cccc(-c2ccccc2)c1 (centres undefined)	566	26.8	17	–	–	–	–	–	–
Nc1cc(CC(=O)O)cc(-c2ccccc2)c1	566	> 50	0	–	–	–	–	–	–
CC(=O)Nc1cc(CC(=O)O)cc(-c2ccc(Cl)cc2)c1	476	> 50	0	–	–	–	–	–	–
COc1ccc(-c2cc(Cl)cc(C(C)C(=O)O)c2)cc1 (centres undefined)	283	> 50	8	–	–	–	–	–	–
O=C(O)Cc1cc(Cl)cc(-c2ccc(Cl)cc2)c1	283	> 50	45	29	–	–	–	–	–
CC(C(=O)O)c1cc(Cl)cc(-c2ccc(Cl)cc2)c1 (centres undefined)	200	> 50	< 41	< 33	–	–	–	–	–
CC(=O)Nc1cc(CC(=O)O)cc(-c2ccccc2)c1	> 800	> 50	5	–	–	–	–	–	–
CC(C(=O)O)c1cc(Cl)cc(-c2ccccc2)c1 (centres undefined)	168	> 50	4	–	–	–	–	–	–
CC(C(=O)O)c1cccc(-c2ccc(Cl)cc2)c1 (centres undefined)	283	45	35	31	–	–	–	–	–
O=C(O)Cc1cccc(-c2ccc(Cl)cc2)c1	238	> 50	44	< 25	–	–	–	–	–
O=C(O)Cc1cc(F)cc(-c2ccc(Cl)cc2)c1	283	> 50	38	16	–	–	–	–	–
O=C(O)Cc1cc(F)cc(-c2ccccc2)c1	566	> 50	50	–	45	26	–	–	–
COc1cc(CC(=O)O)cc(-c2ccc(Cl)cc2)c1	–	16.1	53	65	–	39	–	–	–
COc1ccc2c(c1)c(CC(=O)O)c(C)n2C(=O)c1ccc(Cl)cc1 [INDOMETHACIN]	–	3.1	–	–	–	–	19	25	45
